Bioassay records as filed in PubChem BioAssay.
In the library only some 1.9% were active in any assay of this set; here they are far more common.
DDE Tn6 FP inh = inhibitors of Tn6 peptide binding to fibrin DD(E), primary screen, biochemical, fluorescence polarization, human fibrin, Tn6 probe. Fibrinogen beta chain (Homo sapiens), P02675. Fibrin DD(E) TRITC-Tn6 fluorescence polarization displacement. inhibition, % at 8.3 µM. actives 0.21% (n = 370,000). AID 720509, 2013;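 active = inhibition above a per-campaign cutoff: mean of compounds within control limits plus 3 SD, cut at about 15% in these data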
MBD2 inh = inhibitors of MBD2 binding to methylated DNA, primary screen, biochemical, TR-FRET, DNA-binding domain, human | Methyl-CpG-binding domain protein 2 (Homo sapiens), Q9UBB5 | MBD2 binding to methylated oligonucleotide | inhibition, % at 4.4 µM | actives 0.31% (n = 370,000); in the data active = inhibition above about 13%
DDE Tn7 FP inh = inhibitors of Tn7 peptide binding to fibrin DD(E), primary screen, biochemical, fluorescence polarization, human fibrin, Tn7 probe; inhibition, % at 8.3 µM; FP displacement of FITC-Tn7 peptide from fibrin DD(E); 0% = median of compound wells per plate; Fibrinogen beta chain (Homo sapiens), P02675; actives 0.13% (n = 370,000);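 active = inhibition above the mean of compounds falling within the control limits plus 3 SD of them, cut at about 14% in these data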
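Assay system: Human clot-derived fibrin DD(E) complex | Buffer or medium: Tris/NaCl/CaCl2 buffer, pH 7.8 | Repeats: One replicate per compound | Benchmarks: Aha-Tn7 high control | Measure: % inhibition scaled between sample-field median and high-control FP | Schedule: 10 min plus 3 h, room temperature | Signal: Fluorescence polarization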
LEDGF integ inh = blockers of LEDGF/p75-dependent integrase strand transfer – biochemical, TR-FRET, high throughput, primary screen | TR-FRET IN-LEDGF/p75 DNA integration, Eu/Cy5 | inhibition, % at 3.7 µM | actives 0.64% (n = 370,000);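 active = inhibition above the screen-wide mean plus 3 SD, cut at about 13% in these data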;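 note: signal is the Cy5 over europium emission ratio at 671 and 618 nm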
UHRF1 MBD2 ctr = UHRF1 methylated DNA binding inhibitors, primary screen, counter-screen for MBD2 inhibitor project, biochemical, TR-FRET, human UHRF1, single concentration. E3 ubiquitin-protein ligase UHRF1 (Homo sapiens), Q96T88. UHRF1 binding to methylated oligo. inhibition, % at 4.4 µM. actives 0.75% (n = 370,000). AID 687016, 2013; in the data active = inhibition above about 21%;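 note: UHRF1 SRA domain binding a hemimethylated CpG hairpin DNA probe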
Target sequence (Q96T88 whole entry, looked up, the tested form may be a part): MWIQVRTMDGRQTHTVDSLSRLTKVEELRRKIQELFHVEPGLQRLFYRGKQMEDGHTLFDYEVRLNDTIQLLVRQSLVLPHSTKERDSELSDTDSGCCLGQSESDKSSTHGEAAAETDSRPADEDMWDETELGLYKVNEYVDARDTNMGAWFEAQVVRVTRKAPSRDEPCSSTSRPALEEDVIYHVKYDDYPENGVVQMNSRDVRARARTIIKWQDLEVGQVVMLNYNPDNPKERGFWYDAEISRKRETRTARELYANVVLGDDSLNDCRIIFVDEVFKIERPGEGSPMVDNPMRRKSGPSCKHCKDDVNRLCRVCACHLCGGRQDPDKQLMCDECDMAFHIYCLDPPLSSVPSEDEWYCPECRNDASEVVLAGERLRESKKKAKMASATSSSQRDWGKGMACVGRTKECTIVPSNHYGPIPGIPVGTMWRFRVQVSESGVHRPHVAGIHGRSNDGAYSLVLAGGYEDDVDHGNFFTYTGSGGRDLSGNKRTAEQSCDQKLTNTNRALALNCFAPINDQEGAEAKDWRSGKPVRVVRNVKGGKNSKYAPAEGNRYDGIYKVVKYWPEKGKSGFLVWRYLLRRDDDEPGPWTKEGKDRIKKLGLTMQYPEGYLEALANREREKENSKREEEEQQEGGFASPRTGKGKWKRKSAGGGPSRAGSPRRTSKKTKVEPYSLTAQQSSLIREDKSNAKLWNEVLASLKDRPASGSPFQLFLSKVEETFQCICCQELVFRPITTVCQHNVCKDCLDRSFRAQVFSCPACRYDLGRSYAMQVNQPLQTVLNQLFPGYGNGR
TDP2 inh = human TDP2 enzyme inhibitors, primary screen, biochemical, epi absorbance, recombinant enzyme. T5PNP hydrolysis, p-nitrophenol absorbance 415 nm. inhibition, % at 12.8 µM. AID 720702, 2013. actives 0.34% (n = 370,000);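 active = inhibition above the mean of all tested compounds plus 3 SD, set per campaign, cut at about 25% in these data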
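System – recombinant human TDP2 · Amount – 120 nM TDP2 per well · Buffer or medium – Mg2+-containing Tris-HCl buffer, pH 7.5 · Reagent – T5PNP substrate, 5 mM · Dosing – 12.8 µM single point, 1% DMSO · Incubation – 2 h at 37 °C · Measured by – epi absorbance · Read-out basis – percent inhibition · Benchmarks – high control without enzyme, low control DMSO plus TDP2 · Repeats – singlicate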
IN multimer up = HIV-1 IN multimer formation enhancers, counter-screen for LEDGF/p75 integration inhibitor project, biochemical, TR-FRET; shares compounds with LEDGF integ inh; TR-FRET HIV-1 integrase multimerization; activation, % at 7.7 µM; actives 17% (n = 2,000); in the data active = activation above about 8.9%
TR-FRET interf = TR-FRET optical interference artefacts, confirmation, artefact control for LEDGF/p75-dependent integration inhibitor project, biochemical, HIV-1 IN multimerization; shares compounds with LEDGF integ inh; TR-FRET optical interference counterscreen; inhibition, % at 7.7 µM; 2,000 tested, under 10 active; AID 1053135, 2014;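 active = inhibition above the mean over all tested compounds plus 3 SD, which no compound reached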
IN-LEDGF confirm = inhibitors of HIV-1 IN-LEDGF/p75 DNA integration, confirmation, biochemical, TR-FRET; shares compounds with LEDGF integ inh; TR-FRET LEDGF/p75-dependent HIV-1 integration; inhibition, % at 3.7 µM; actives 36% (n = 2,000); AID 1053136, 2014; in the data active = inhibition above about 14%
Hits are given with their value; i = inactive; nt = not tested or not shown.

SMILES	DDE Tn6 FP inh	MBD2 inh	DDE Tn7 FP inh	LEDGF integ inh	UHRF1 MBD2 ctr	TDP2 inh	IN multimer up	TR-FRET interf	IN-LEDGF confirm
CN(Cc1ccccc1)Cc1nc2c(c(=O)n(C)c(=O)n2C)n1CCc1ccccc1	i	i	i	23	i	i	i	i	i
COc1cc(NS(=O)(=O)c2ccc(C)cc2)c2ncccc2c1	i	i	i	i	i	i	nt	nt	nt
Nc1[nH]c(C(=O)c2ccc(Br)cc2)c(-c2ccc(Br)cc2)c1C(=O)NCc1cccc2ccccc12	i	i	i	i	i	i	nt	nt	nt
CCOC(=O)c1c(Nc2ccc(OC)cc2)n[nH]c1C	i	i	i	i	i	i	nt	nt	nt
Cc1ccc(/C=C2/CNC/C(=C/c3ccc(C)cc3)C2=O)cc1	i	i	i	92	i	i	i	i	i
Cc1ccccc1-c1nn[nH]n1	i	i	i	i	i	i	nt	nt	nt
Cc1oc2c(cc(NS(=O)(=O)c3ccc(C(C)C)cc3)c3ccccc32)c1C(=O)O	i	i	i	i	i	i	nt	nt	nt
O=C(NCC(c1cccs1)N1CCOCC1)c1ccccc1NS(=O)(=O)c1ccc(Cl)c([N+](=O)[O-])c1 (centres undefined)	i	i	i	35	i	i	i	i	i
CCCc1cc(=O)[nH]c(SCC(=O)NC(=O)OCC)n1	i	i	i	25	i	i	i	i	i
CCN=C1NC(c2ccccc2)C(C(=O)OC)=C(C)N1Cc1ccc(C(F)(F)F)cc1 (centres undefined)	i	i	i	i	i	i	nt	nt	nt
COc1ccc(/C=C/C(=O)N2CCCc3ccccc32)cc1	i	i	i	21	i	i	9.5	i	19
CCNC(=O)c1ccccc1SCc1ccccc1	i	i	i	14	i	i	i	i	i
CN=c1scc(-c2ccccc2F)n1/N=C/c1ccc(O)c(O)c1O	i	i	i	22	i	i	i	i	28
CCN(CC)C(=O)CC[C@@H]1CC[C@]2(CCCN(Cc3cccnc3)C2)O1	i	i	i	i	i	i	nt	nt	nt
O=C1C=C(O)CC(c2ccco2)C1 (centres undefined)	i	i	i	38	36	i	i	i	21
COc1ccc(-c2sc3cc(OC)c(OC)cc3c2C#CC(C)(C)O)cc1	i	i	i	i	i	i	nt	nt	nt
O=c1cc(N2CCN(c3cccc(C(F)(F)F)c3)CC2)[nH]c(=O)n1-c1ccccc1	i	i	i	i	i	i	nt	nt	nt
O=C(C(=Cc1ccc(O)cc1)c1ccccc1)c1ccccc1	i	i	i	i	i	i	nt	nt	nt
COc1cc(C(=O)NC(=S)N(CCc2ccccc2)CCc2ccccc2)cc(OC)c1OC	i	i	i	14	i	i	i	i	i
CC1C/C=C/C=C/C=C/C=C/C(O[C@@H]2O[C@H](C)[C@@H](O)[C@H](N)[C@@H]2O)CC2OC(O)(CC(O)CC3OC3/C=C/C(=O)O1)CC(O)C2C(=O)O (some centres undefined)	i	i	i	21	i	i	i	i	35
COC(=O)C1=C(C)N(Cc2ccc(C(F)(F)F)cc2)C(=NCC2CC2)NC1c1ccccc1C(F)(F)F (centres undefined)	i	i	i	i	i	i	nt	nt	nt
